Measurements from ChEMBL document CHEMBL3734698, “1H-Pyrazolo[3,4-g]hexahydro-isoquinolines as potent GR antagonists with reduced hERG inhibition and an improved pharmacokinetic profile” (Bioorg Med Chem Lett, 2015).
Calls of active or inactive are those of the source. The rule behind the calls is not given here.

Target: T1, hERG (KCNH2) (Homo sapiens, UniProt Q12809)
Assay: Inhibition of human ERG at 10 uM by patch clamp technique
Conditions: not given

T1 sequence (Q12809 whole entry): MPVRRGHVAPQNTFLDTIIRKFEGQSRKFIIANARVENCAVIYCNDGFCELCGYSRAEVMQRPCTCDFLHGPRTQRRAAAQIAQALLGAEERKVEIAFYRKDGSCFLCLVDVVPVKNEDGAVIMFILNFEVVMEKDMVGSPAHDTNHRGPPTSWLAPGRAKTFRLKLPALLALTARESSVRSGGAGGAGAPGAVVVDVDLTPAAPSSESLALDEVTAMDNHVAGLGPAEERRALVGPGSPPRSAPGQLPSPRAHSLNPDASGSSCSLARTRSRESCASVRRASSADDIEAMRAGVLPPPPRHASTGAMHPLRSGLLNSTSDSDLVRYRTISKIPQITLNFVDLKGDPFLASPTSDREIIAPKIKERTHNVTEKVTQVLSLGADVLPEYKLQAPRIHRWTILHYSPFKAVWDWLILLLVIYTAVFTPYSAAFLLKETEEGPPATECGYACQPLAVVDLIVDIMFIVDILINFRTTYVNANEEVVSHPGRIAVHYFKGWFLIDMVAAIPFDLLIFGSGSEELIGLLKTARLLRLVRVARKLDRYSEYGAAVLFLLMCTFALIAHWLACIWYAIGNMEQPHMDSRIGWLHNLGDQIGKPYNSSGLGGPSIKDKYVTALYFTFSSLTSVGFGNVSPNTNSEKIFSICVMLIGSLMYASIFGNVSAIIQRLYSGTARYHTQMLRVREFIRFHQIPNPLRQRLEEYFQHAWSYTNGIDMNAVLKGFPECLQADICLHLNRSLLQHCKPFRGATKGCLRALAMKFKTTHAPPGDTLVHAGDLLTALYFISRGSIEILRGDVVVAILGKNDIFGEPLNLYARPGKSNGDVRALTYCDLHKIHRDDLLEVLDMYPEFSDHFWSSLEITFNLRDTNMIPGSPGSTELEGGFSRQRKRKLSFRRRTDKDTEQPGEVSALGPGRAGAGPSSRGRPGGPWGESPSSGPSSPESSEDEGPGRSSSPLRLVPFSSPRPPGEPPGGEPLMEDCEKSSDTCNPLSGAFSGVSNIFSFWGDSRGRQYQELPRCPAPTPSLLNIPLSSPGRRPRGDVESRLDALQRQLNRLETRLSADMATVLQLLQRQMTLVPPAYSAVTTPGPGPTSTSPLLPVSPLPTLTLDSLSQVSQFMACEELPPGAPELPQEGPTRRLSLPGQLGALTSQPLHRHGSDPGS

Point of comparison: `O=C(c1ccccn1)[C@]12Cc3cnn(-c4ccc(F)cc4)c3C=C1CCN(S(=O)(=O)c1ccc(F)c(C(F)(F)F)c1)C2`, inhibition at 10 µM 31%. Against it:
- Cc1ccc(S(=O)(=O)N2CCC3=Cc4c(cnn4-c4ccc(F)cc4)C[C@]3(C(=O)c3ccccn3)C2)cc1 — higher, 59%
- O=C(c1ccccn1)[C@]12Cc3cnn(-c4ccc(F)cc4)c3C=C1CCN(S(=O)(=O)c1ccc(Cl)c(Cl)c1)C2 — lower, 16%
- N#Cc1cccc(S(=O)(=O)N2CCC3=Cc4c(cnn4-c4ccc(F)cc4)C[C@]3(C(=O)c3ccccn3)C2)c1 — higher, 42%
- Cc1ccccc1S(=O)(=O)N1CCC2=Cc3c(cnn3-c3ccc(F)cc3)C[C@]2(C(=O)c2ccccn2)C1 — higher, 45%

Target: T1, hERG (KCNH2)
Assay: Inhibition of human ERG at 1 uM by patch clamp technique
Conditions: not given

Point of comparison: `Cc1ccccc1S(=O)(=O)N1CCC2=Cc3c(cnn3-c3ccc(F)cc3)C[C@]2(C(=O)c2ccccn2)C1`, inhibition at 1 µM 26%. Against it:
- Cc1ccc(S(=O)(=O)N2CCC3=Cc4c(cnn4-c4ccc(F)cc4)C[C@]3(C(=O)c3ccccn3)C2)cc1 — higher, 34%
- O=C(c1ccccn1)[C@]12Cc3cnn(-c4ccc(F)cc4)c3C=C1CCN(S(=O)(=O)c1ccc(F)c(C(F)(F)F)c1)C2 — lower, 16%
- O=C(c1ccccn1)[C@]12Cc3cnn(-c4ccc(F)cc4)c3C=C1CCN(S(=O)(=O)c1ccc(Cl)c(Cl)c1)C2 — lower, 7%
- N#Cc1cccc(S(=O)(=O)N2CCC3=Cc4c(cnn4-c4ccc(F)cc4)C[C@]3(C(=O)c3ccccn3)C2)c1 — higher, 27%

System: Rattus norvegicus
Assay: Reduction in cortisone-induced glucose level in rat at 30 mg/kg, po bid
Type: functional, organism-based
Conditions: not given
Outline: (§1)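 Rats received cortisone 30 mg/kg sc once daily for six days. Test agent was given orally twice daily at 30 mg/kg. Glucose and insulin levels were compared with cortisone-only and no-cortisone controls, with mifepristone at the same oral regimen as positive control.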

For `CC#C[C@]1(O)CC[C@H]2[C@@H]3CCC4=CC(=O)CCC4=C3[C@@H](c3ccc(N(C)C)cc3)C[C@@]21C`, the Activity was “Active”.
In the case of `O=C(c1ccccn1)[C@]12Cc3cnn(-c4ccc(F)cc4)c3C=C1CCN(S(=O)(=O)c1ccc(Cl)c(Cl)c1)C2`, the Activity is reported as “Active”.

System: Rattus norvegicus
Assay: Reduction in cortisone-induced insulin level in rat at 30 mg/kg, po bid
Type: functional, organism-based
Conditions: not given
Outline: as §1

With `CC#C[C@]1(O)CC[C@H]2[C@@H]3CCC4=CC(=O)CCC4=C3[C@@H](c3ccc(N(C)C)cc3)C[C@@]21C` the Activity was “Active”.
In the case of `O=C(c1ccccn1)[C@]12Cc3cnn(-c4ccc(F)cc4)c3C=C1CCN(S(=O)(=O)c1ccc(Cl)c(Cl)c1)C2`, the Activity is reported as “Active”.

System: not listed separately
Assay: Cmax in rat at 5 mg/kg, po
Type: ADME, organism-based
Design: dose 5 mg/kg, route oral
Conditions: in vivo
Outline: (§2)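 Rat pharmacokinetics: oral dosing at 5 mg/kg in 10% DMSO in 0.5% aqueous methyl cellulose. Intravenous dosing at 1 mg/kg in 10% DMSO, 45% PEG400 and 45% propylene glycol. Plasma Cmax was taken after the oral dose and clearance after the iv dose, and oral bioavailability was derived.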

Point of comparison: `O=C(c1ccccn1)[C@]12Cc3cnn(-c4ccc(F)cc4)c3C=C1CCN(S(=O)(=O)c1ccc(Cl)c(Cl)c1)C2`, Cmax 0.437 µg/mL. Against it:
- O=C(c1ccccn1)[C@]12Cc3cnn(-c4ccc(F)cc4)c3C=C1CCN(S(=O)(=O)c1ccc(F)c(C(F)(F)F)c1)C2 — 3.9-fold lower, 0.112 µg/mL

System: not listed separately
Assay: Clearance in rat at 1 mg/kg, iv
Type: ADME, organism-based
Conditions: in vivo
Outline: as §2

`O=C(c1ccccn1)[C@]12Cc3cnn(-c4ccc(F)cc4)c3C=C1CCN(S(=O)(=O)c1ccc(F)c(C(F)(F)F)c1)C2` showed a clearance of 6.18 L/h/kg.

Target: T2, Glucocorticoid receptor (Rattus norvegicus, UniProt P06536)
T2 sequence (P06536 whole entry): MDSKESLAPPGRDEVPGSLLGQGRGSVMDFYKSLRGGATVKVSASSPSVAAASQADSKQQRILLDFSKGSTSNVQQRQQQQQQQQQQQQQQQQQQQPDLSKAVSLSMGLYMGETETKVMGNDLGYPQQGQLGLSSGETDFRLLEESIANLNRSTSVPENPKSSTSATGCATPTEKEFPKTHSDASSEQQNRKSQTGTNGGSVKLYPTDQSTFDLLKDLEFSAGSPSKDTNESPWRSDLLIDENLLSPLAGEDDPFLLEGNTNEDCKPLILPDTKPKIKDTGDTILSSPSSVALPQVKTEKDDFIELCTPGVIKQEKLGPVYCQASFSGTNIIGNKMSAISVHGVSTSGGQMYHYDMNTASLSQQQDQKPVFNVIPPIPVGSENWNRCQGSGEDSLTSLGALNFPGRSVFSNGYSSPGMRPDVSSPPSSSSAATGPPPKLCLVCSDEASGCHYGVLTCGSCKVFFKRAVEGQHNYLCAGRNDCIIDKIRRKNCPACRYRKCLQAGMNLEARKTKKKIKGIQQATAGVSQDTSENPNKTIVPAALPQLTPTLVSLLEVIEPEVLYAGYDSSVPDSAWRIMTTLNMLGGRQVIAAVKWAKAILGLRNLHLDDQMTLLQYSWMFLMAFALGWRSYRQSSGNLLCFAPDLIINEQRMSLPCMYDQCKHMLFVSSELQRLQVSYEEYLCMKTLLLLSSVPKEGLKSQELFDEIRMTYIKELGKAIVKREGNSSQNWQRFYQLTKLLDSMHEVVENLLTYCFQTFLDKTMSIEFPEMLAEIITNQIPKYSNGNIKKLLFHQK
Assay: Antagonist activity at glucocorticoid receptor in rat H4IIEC3 cells assessed as glucocorticoid-induced TAT activity
Type: cell-based
Conditions: not given
Outline: (§3)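 Glucocorticoid receptor antagonism was measured as blockade of dexamethasone-induced tyrosine amino transferase (TAT) activity. Cells were rat H4IIEC3 cells or primary hepatocytes from rat or cynomolgus monkey, as the line specifies.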

Molecule `O=C(c1ccccn1)[C@]12Cc3cnn(-c4ccc(F)cc4)c3C=C1CCN(S(=O)(=O)c1ccc(Cl)c(Cl)c1)C2` has a Ki of 8.5 nM.

Target: T3, Glucocorticoid receptor (Homo sapiens, UniProt P04150)
T3 sequence (P04150 whole entry): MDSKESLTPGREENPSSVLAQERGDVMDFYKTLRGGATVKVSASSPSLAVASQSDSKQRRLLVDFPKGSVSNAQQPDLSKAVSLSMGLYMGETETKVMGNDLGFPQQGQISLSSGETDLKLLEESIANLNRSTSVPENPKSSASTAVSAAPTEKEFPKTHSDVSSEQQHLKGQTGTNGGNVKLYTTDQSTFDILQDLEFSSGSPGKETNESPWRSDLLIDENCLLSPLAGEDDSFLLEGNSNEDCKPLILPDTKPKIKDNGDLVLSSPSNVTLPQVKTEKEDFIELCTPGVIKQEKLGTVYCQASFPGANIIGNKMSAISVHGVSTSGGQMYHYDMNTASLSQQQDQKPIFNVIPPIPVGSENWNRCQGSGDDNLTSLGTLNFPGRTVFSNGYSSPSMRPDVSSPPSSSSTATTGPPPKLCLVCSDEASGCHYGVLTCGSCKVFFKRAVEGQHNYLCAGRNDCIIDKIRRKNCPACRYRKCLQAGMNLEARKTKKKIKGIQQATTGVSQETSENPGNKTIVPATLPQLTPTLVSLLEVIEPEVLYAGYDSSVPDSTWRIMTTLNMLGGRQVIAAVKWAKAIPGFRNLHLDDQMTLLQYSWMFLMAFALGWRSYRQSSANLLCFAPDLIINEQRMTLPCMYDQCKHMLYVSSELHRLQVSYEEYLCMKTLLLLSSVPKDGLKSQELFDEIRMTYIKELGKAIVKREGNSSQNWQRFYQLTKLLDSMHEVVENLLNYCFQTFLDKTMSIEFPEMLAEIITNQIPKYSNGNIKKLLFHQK
Assay: Antagonist activity at glucocorticoid receptor in human HepG2 cells assessed as inhibition of glucocorticoid-induced TAT activity after 24 hrs
Type: cell-based
Conditions: not given

Point of comparison: `N#Cc1cccc(S(=O)(=O)N2CCC3=Cc4c(cnn4-c4ccc(F)cc4)C[C@]3(C(=O)c3ccccn3)C2)c1`, Ki 15 nM. Against it:
- Cc1ccc(S(=O)(=O)N2CCC3=Cc4c(cnn4-c4ccc(F)cc4)C[C@]3(C(=O)c3ccccn3)C2)cc1 — 3.3-fold lower, 4.5 nM
- O=C(c1ccccn1)[C@]12Cc3cnn(-c4ccc(F)cc4)c3C=C1CCN(S(=O)(=O)c1ccc(F)c(C(F)(F)F)c1)C2 — 1.5-fold lower, 9.7 nM
- O=C(c1ccccn1)[C@]12Cc3cnn(-c4ccc(F)cc4)c3C=C1CCN(S(=O)(=O)c1ccc(Cl)c(Cl)c1)C2 — within 1.5-fold, 14 nM
- Cc1ccccc1S(=O)(=O)N1CCC2=Cc3c(cnn3-c3ccc(F)cc3)C[C@]2(C(=O)c2ccccn2)C1 — within 1.5-fold, 18.5 nM

Target: T2, Glucocorticoid receptor
Assay: (§4) Antagonist activity at glucocorticoid receptor in rat primary hepatocytes assessed as inhibition of glucocorticoid-induced TAT activity
Type: cell-based, Hepatocyte
Conditions: not given
Outline: as §3

With `O=C(c1ccccn1)[C@]12Cc3cnn(-c4ccc(F)cc4)c3C=C1CCN(S(=O)(=O)c1ccc(Cl)c(Cl)c1)C2` the Ki was 150 nM.

Target: T4, Glucocorticoid receptor (Rattus norvegicus) (UniProt P06536)
T4 sequence (whole entry): T2 sequence (P06536 whole entry)
Assay: as §4
Type: cell-based
Conditions: Hepatocyte
Outline: as §3

`O=C(c1ccccn1)[C@]12Cc3cnn(-c4ccc(F)cc4)c3C=C1CCN(S(=O)(=O)c1ccc(Cl)c(Cl)c1)C2` gave an Efficacy of 74%.

Target: Voltage-gated inwardly rectifying potassium channel KCNH2 (Homo sapiens, UniProt Q12809)
Assay: Inhibition of human ERG by patch clamp technique
Conditions: not given

Sequence of Voltage-gated inwardly rectifying potassium channel KCNH2 (Q12809 whole entry): as the sequence (Q12809 whole entry) above

In the case of `O=C(c1ccccn1)[C@]12Cc3cnn(-c4ccc(F)cc4)c3C=C1CCN(S(=O)(=O)c1ccc(Cl)c(Cl)c1)C2`, the IC50 is reported as greater than 10000 nM.

Target: T3, Glucocorticoid receptor
Assay: Binding affinity to human recombinant glucocorticoid receptor by fluorescence polarization assay
Conditions: not given

Point of comparison: `N#Cc1cccc(S(=O)(=O)N2CCC3=Cc4c(cnn4-c4ccc(F)cc4)C[C@]3(C(=O)c3ccccn3)C2)c1`, Ki 0.14 nM. Against it:
- Cc1ccc(S(=O)(=O)N2CCC3=Cc4c(cnn4-c4ccc(F)cc4)C[C@]3(C(=O)c3ccccn3)C2)cc1 — 1.6-fold higher, 0.22 nM
- O=C(c1ccccn1)[C@]12Cc3cnn(-c4ccc(F)cc4)c3C=C1CCN(S(=O)(=O)c1ccc(F)c(C(F)(F)F)c1)C2 — 5.2-fold higher, 0.73 nM
- O=C(c1ccccn1)[C@]12Cc3cnn(-c4ccc(F)cc4)c3C=C1CCN(S(=O)(=O)c1ccc(Cl)c(Cl)c1)C2 — 4.6-fold higher, 0.64 nM
- Cc1ccccc1S(=O)(=O)N1CCC2=Cc3c(cnn3-c3ccc(F)cc3)C[C@]2(C(=O)c2ccccn2)C1 — within 1.5-fold, 0.21 nM
